Bioassay records from PubChem BioAssay.
Compounds with a hit are over-represented: about 3% of the library has one in this group of screens.
KCC2 mod: modulates chloride dependent transport by human KCC2; actives 2.2% (n = 190,000); Q9H2X9; AID 1456; B-score of Tl+ flux slope (higher = more flux/activation; lower = inhibition) at 10 µM; KCC2 cells, thallium flux FluoZin-2 fluorescence;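 active = thallium flux slope and its plate-corrected score both differing from the plate sample mean at a set confidence after two filtering rounds, in either direction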;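 also: slope of fluorescence scaled to starting intensity during 10 to 20 s after thallium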
Target sequence (Q9H2X9 whole entry, looked up): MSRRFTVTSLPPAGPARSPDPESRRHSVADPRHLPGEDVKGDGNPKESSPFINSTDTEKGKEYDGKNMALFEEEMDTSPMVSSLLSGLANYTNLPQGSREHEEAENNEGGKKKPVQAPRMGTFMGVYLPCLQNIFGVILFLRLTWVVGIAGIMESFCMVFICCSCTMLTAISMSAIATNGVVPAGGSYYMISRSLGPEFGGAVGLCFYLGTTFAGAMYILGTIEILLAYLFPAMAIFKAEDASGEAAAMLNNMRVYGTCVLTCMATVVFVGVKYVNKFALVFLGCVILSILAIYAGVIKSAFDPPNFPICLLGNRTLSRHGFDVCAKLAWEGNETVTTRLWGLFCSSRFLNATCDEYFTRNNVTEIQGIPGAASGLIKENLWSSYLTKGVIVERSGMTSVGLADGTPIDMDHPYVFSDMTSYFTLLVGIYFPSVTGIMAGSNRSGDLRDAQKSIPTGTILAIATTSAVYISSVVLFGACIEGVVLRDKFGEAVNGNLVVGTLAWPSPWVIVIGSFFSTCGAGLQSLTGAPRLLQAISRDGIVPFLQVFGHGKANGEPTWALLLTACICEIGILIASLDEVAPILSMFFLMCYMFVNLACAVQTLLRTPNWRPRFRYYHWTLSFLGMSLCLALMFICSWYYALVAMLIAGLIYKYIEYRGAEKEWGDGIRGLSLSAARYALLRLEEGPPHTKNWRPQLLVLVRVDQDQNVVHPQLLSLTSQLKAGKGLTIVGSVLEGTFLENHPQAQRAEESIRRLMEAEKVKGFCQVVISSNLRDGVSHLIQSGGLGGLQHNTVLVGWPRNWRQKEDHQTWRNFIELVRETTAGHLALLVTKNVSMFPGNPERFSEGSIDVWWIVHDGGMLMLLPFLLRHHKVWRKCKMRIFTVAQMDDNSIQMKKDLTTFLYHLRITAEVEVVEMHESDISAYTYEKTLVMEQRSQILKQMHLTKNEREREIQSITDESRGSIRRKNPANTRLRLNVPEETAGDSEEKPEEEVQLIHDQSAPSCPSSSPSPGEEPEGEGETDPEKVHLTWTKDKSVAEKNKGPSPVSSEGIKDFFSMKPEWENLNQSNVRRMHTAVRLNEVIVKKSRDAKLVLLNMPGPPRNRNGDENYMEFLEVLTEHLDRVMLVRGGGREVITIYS
Rad51 HR inh: blocks human Rad51 in homologous recombination; Q06609; hRad51 DNA strand exchange, fluorescence dequenching; inhibition, % at 10 µM; actives 0.085% (n = 200,000); AID 1385;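 active = inhibition above 40% at the single screening dose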;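 also: 0% = DMSO control wells and 100% = blanks with heterologous ssDNA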
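Material: hRad51 filaments on single-stranded DNA; Reagent: Donor/quencher-labelled 47-bp dsDNA substrate; Compound: 10 µM final, single point; Schedule: 37 °C 15-min filament assembly, 30-min compound preincubation, 15-min exchange; Technique: FRET fluorescence, excitation 485 nm, emission 520 nm; Benchmarks: control wells and blank wells on each plate.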
ROMK primary: modulators of human ROMK potassium channel; P48048; Tet-inducible ROMK, thallium flux fluorescence; actives lie on both sides; B-score at 10 µM; actives 2% (n = 130,000); AID 1918;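 active = signal ratio slope over the read window, or its plate-corrected B-score, at least 3 SD from the plate mean, either direction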;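 also: B-score of the F/F0 ratio slope over 7 to 12 s after thallium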
PKD1 kinase inh: blocks activity of human protein kinase D1; AID 797; Q15139; PKD1 kinase fluorescence polarization assay; actives 0.056% (n = 200,000); inhibition, % (test concentration not listed); in the data active = inhibition above about 50%
KCC2 sec1: confirmation of human KCC2 transport modulators | normalised thallium flux (F/F0 slope) at 10 µM | actives 15% (n = 3,700) | shares compounds with KCC2 mod | AID 1713 | HEK293-KCC2, thallium flux, FluoZin2 fluorescence; active compounds read high;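 active = thallium flux slope above the same plate's solvent-only control mean plus 3 SD; inconclusive = the two replicate wells disagree; inactive = no significant difference from solvent-only control wells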
KCC2 bumet counter: bumetanide-insensitive thallium flux in KCC2 cells with ouabain, counter-screen | AID 1714 | normalized thallium flux at 10 µM | actives 49% (n = 3,700) | HEK293-KCC2 + bumetanide/ouabain, thallium flux FluoZin2; active compounds read high | shares compounds with KCC2 mod;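 active = thallium entry rate above the same plate's blocked-transporter control wells by more than 3 SD; inconclusive = the two repeat wells disagree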;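 also: raw slope of fluorescence over initial fluorescence between 10 and 20 s after thallium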
KCC2 sec2: KCC2 (human) modulation, second secondary assay. AID 1715. shares compounds with KCC2 mod. actives 23% (n = 3,700). HEK293-KCC2, thallium flux FluoZin2 fluorescence; actives lie on both sides; F/F0 rise rate, 10–20 s post-thallium. normalized thallium flux at 10 µM;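 active = thallium flux slope more than 3 SD above or below the plate's solvent-only control mean, mostly below; inconclusive = the two repeat wells disagreed; inactive = no significant shift from solvent-only controls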;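 also: raw slope with 0.1% DMSO as baseline and bumetanide as block control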
HEK293 Tl flux: parental HEK flux effect, counter-screen; HEK293 parental cells, thallium flux FluoZin2, ouabain; baseline-ratio fluorescence slope, 10–20 s after thallium; shares compounds with KCC2 mod; actives 46% (n = 3,700); thallium flux rate (normalised fluorescence) at 10 µM; AID 1716;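 active = thallium flux rate significantly above the same plate's solvent-only control wells, beyond their mean plus 3 SD; inconclusive = the two replicate wells gave conflicting results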
KCC2 ouabain: modulates human KCC2 on retest with ouabain; shares compounds with KCC2 mod; AID 1717; HEK293-KCC2, thallium flux FluoZin2 fluorescence; bidirectional: low = inhibitor, high = activator; actives 48% (n = 3,700); raw Tl+ flux slope (below DMSO = inhibition, above = activation) at 10 µM;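 active = thallium flux slope beyond 3 SD from same-plate DMSO control mean in most replicates, usually higher, sometimes lower; inconclusive = repeat tests gave conflicting results; inactive = no significant difference from controls in most replicates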;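 also: slope of initial-normalized fluorescence between seconds 10 and 20 after thallium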
HEK counter2: acts in parental HEK cells, second KCC2 counter-screen | shares compounds with KCC2 mod | HEK293 parental, thallium flux FluoZin-2 fluorescence slope | thallium flux slope at 10 µM | actives 33% (n = 3,700) | AID 1718;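 active = thallium flux slope above the same plate's solvent-control mean plus 3 SD in both duplicate wells; inconclusive = duplicate wells that disagreed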;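 also: run without ouabain in cells lacking the KCC2 cotransporter; slope of fluorescence scaled to its starting value between 10 and 20 s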
The depositor's hits bear a star; ? = inconclusive; / = no result shown.

SMILES	KCC2 mod	Rad51 HR inh	ROMK primary	PKD1 kinase inh	KCC2 sec1	KCC2 bumet counter	KCC2 sec2	HEK293 Tl flux	KCC2 ouabain	HEK counter2
O=C(Cc1cccs1)Nc1ccc(S(=O)(=O)N2CCCC2)cc1	-3.7*	-14	0.74	2	0.0077	0.006	0.035	0.004	0.02	0.011
O=C(CCc1nnc(CCCc2ccccc2)o1)NCC(F)(F)F	-0.88	10	0.3	1	/	/	/	/	/	/
CC(=O)c1cnc2ncnn2c1C	2.1	/	0.4	1	/	/	/	/	/	/
CCOC(=O)c1c(NC(=S)NCc2ccccc2)sc2c1CCN(C(=O)OCC)C2	4.7*	-17	/	/	?	0.025*	0.032	0.014*	0.024	0.012*
O=C(Nc1ccc2oc(-c3ccccc3)nc2c1)c1ccc2c(c1)OCCO2	-3*	-4	0.34	-3	0.0079	0.0068	0.029	0.007	0.035*	?
COC(=O)c1ccc([C@@H]2C[C@H]3CN(Cc4cccnc4)C(=O)[C@]34CCCN24)cc1	0.71	5	0.12	-2	/	/	/	/	/	/
O=C(Nc1nccs1)c1cc(-c2ccccc2)nc2ccccc12	0.17	2	-0.69	1	/	/	/	/	/	/
Cn1nc(C(=O)N2CCN(S(=O)(=O)/C=C/c3ccccc3)CC2)c2ccccc2c1=O	0.88	-2	/	-1	/	/	/	/	/	/
Cc1cc(NS(=O)(=O)c2ccc(NC(=O)c3oc4ccccc4c3C)cc2)no1	-2.9*	-17	/	2	0.0086	0.0073	0.033	0.0044	?	0.012
NC(=O)C1CCN(C(=S)NCCc2ccccc2)CC1	4.6*	-16	0.2	-7	0.0065	0.0052	0.033	0.009	0.021	0.012
CN(C)CCCN1C(=O)c2oc3ccc(Cl)cc3c(=O)c2C1c1cccnc1 (stereo not drawn)	3.7*	6	/	-10	0.0094	0.015*	0.034	0.0099*	?	0.011
O=C(NN1C(=O)/C(=C/C=C/c2ccco2)SC1=S)c1ccccc1O	-3.3*	-51	/	/	0.0056	?	0.023*	0.0073	?	0.011
Cc1ccc(S(=O)(=O)N2CCNC(=O)CC2)cc1	0.0019	20	-0.0088	-1	/	/	/	/	/	/
O=C(CN1CCCc2ccccc21)NCCc1ccc(Cl)cc1	-0.79	-8	-0.27	0	/	/	/	/	/	/
O=C1NC[C@@H](Cc2cccc3ccccc23)N(CCc2cc(C(F)(F)F)cc(C(F)(F)F)c2)C1=O	-3.9*	-2	/	/	0.0058	0.0045	0.025*	0.0071	0.016	0.0097
COc1cc2c(cc1OC)C(c1cccs1)CC(=O)N2 (stereo not drawn)	/	-4	0.56	-5	0.0063	0.0047	0.029	0.0081	0.019	0.011
O=C(c1ccc(O)cc1)c1ccc(O)cc1O	1.1	-11	/	/	/	/	/	/	/	/
COc1cccc(CNCCNC(=O)c2nonc2N)c1	0.8	-2	/	-1	/	/	/	/	/	/
O=c1[nH]c(=O)n(C2CCCO2)cc1F (stereo not drawn)	7.5*	1	/	-11	0.011	0.0064	0.037	0.0039	0.021	0.012
Cc1nc2ccccc2n1/N=C/c1cccnc1	/	0	1.2	10	/	/	/	/	/	/
Cc1c(Cl)cccc1N=c1c([N+](=O)[O-])nn(-c2ccccc2)n1O	6*	-6	1.6	-2	0.0063	0.0047	0.027	0.0078	0.019	0.0096
CCN1CCN(CC(=O)N2N=C(c3cccs3)CC2c2ccc(C)cc2)C(=O)C1=O (stereo not drawn)	-0.061	2	/	-4	/	/	/	/	/	/
O=C1OC2(CCCCC2)OC(=O)C1=CNc1nccs1	1.2	1	/	-13	/	/	/	/	/	/
S=C(NCCc1ccccc1)NN=C1CCCCCC1	9.4*	-79	-0.079	-1	0.0076	0.016*	0.035	?	?	0.012
O=C(c1cc(COc2c(F)cccc2F)on1)N1CCc2ccccc2C1	-4.4*	0	-0.26	3	0.0063	0.0054	0.035	0.0038	0.015*	0.012
SMILES	KCC2 mod	Rad51 HR inh	ROMK primary	PKD1 kinase inh	KCC2 sec1	KCC2 bumet counter	KCC2 sec2	HEK293 Tl flux	KCC2 ouabain	HEK counter2
CC(C)C(NS(=O)(=O)c1cccc2nsnc12)C(=O)Nc1nc2ccc(Cl)cc2s1 (stereo not drawn)	-0.099	/	/	11	/	/	/	/	/	/
O=C(NNS(=O)(=O)c1ccc(Cl)cc1)NC1CCCCC1	/	-4	/	4	/	/	/	/	/	/
COC(=O)Cc1[nH]n(-c2nc3ccccc3s2)c(=O)c1C(C)=Nc1ccc(Cl)cc1	7.4*	/	/	/	0.0087	0.014*	0.03	0.013*	?	?
O=C(NNc1nc2c(F)cc(F)cc2s1)C1COc2ccccc2O1 (stereo not drawn)	6*	0	-1.3	-5	?	0.036*	0.037	?	0.033*	?
Cc1ccc(-n2ncc3c(SCC(=O)NNC(=O)c4ccco4)ncnc32)cc1	37*	0	/	1	?	0.041*	?	0.035*	0.035*	0.032*
COc1cccc(Cn2cnc3c(NS(=O)(=O)c4cc(Cl)ccc4Cl)c(C)c(C)cc32)c1	/	10	/	-3	0.0091	0.0091*	0.031	?	0.026	?
CN(Cc1ccccc1)c1nc(-c2cccc([N+](=O)[O-])c2)nc2ccccc12	-0.65	-3	-0.44	0	/	/	/	/	/	/
O=C(CN(c1ccc2c(c1)OCCO2)S(=O)(=O)c1ccccc1)NCc1ccc(Cl)cc1	-1.8	/	-1.4	-8	/	/	/	/	/	/
CCC1=C2CC[C@H]3C(=O)N(CC(=O)OC)C(=O)[C@H]3[C@H]2[C@@]2(C)C(=NCC(=O)OC)OC(=O)N2C1=O	0.65	2	/	/	/	/	/	/	/	/
O=C(NN1CCOCC1)NC12CC3CC(CC(C3)C1)C2	1.6	12	/	/	/	/	/	/	/	/
COc1cc(C(=S)N2CCOCC2)cc(OC)c1OC(=O)Cc1ccc(F)cc1	-4.3*	-1	/	-3	0.0092	0.0069	0.028*	0.0039	0.016*	0.011
O=C(CSc1nc2c(c(=O)n1-c1ccccc1)SCC2)N1CCOCC1	-0.032	4	/	1	/	/	/	/	/	/
C(=N\NC1=Nc2cccc3cccc1c23)/c1ccccn1	-4.4*	-19	-0.016	2	?	0.005	0.027	0.0061	0.016*	0.0094
COc1cc(/C=C2\SC(=S)N(NS(=O)(=O)c3ccc(C)cc3)C2=O)cc(OC)c1OC	7.8*	/	/	/	0.009	0.022*	0.03	0.014*	0.021	0.011
